The source made the active and inactive calls. The rule behind the calls is not given here.
How the values were obtained:
Adenosine receptor A1 = target: T1, Adenosine receptor A1 (Homo sapiens, UniProt P30542); experiment: Displacement of [3H]CCPA from human adenosine receptor A1 expressed in CHO cell membranes after 3 hrs by microbeta scintillation counting method
T1 sequence (P30542 whole entry): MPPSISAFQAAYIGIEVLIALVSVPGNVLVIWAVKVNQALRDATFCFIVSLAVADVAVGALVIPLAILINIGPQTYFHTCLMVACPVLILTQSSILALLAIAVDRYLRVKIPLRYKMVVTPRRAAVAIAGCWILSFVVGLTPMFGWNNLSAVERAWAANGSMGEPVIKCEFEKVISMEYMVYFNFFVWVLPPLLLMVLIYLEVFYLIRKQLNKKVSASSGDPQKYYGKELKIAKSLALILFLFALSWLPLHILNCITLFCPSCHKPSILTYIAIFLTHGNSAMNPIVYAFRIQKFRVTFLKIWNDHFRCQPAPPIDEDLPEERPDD

Adenosine receptor A2a [1] = target: T2, Adenosine receptor A2a (Homo sapiens, UniProt P29274); experiment: Displacement of [3H]NECA from human adenosine receptor A2A expressed in CHO cell membranes after 3 hrs by microbeta scintillation counting method
T2 sequence (P29274 whole entry): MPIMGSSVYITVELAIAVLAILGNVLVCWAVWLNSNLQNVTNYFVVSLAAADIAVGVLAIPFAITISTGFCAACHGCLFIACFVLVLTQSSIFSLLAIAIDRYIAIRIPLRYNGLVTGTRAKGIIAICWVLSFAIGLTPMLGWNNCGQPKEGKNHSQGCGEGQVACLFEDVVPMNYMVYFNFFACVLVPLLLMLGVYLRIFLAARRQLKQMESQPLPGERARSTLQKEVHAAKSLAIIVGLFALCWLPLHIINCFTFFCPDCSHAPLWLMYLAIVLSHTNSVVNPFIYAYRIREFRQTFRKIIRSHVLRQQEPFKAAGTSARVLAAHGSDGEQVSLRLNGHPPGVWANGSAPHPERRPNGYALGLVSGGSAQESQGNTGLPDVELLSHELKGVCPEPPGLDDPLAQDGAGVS

Adenosine receptor A3 = target: T3, Adenosine receptor A3 (Homo sapiens, UniProt P0DMS8); experiment: Displacement of [3H]HEMADO from human adenosine receptor A3 expressed in CHO cell membranes after 3 hrs by microbeta scintillation counting method
T3 sequence (P0DMS8 whole entry): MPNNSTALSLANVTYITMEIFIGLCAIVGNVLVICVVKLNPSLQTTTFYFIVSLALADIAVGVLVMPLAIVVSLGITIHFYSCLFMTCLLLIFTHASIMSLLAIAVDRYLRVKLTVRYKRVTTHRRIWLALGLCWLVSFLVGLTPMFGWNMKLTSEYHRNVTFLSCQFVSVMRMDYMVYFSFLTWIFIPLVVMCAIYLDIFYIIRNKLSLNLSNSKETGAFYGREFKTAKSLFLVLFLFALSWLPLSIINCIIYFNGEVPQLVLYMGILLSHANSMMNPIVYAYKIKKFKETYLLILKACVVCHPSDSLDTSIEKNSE

Adenosine receptor A2b = target: T4, Adenosine receptor A2b (Homo sapiens, UniProt P29275); experiment: Antagonist activity at human adenosine receptor A2B expressed in CHO cell membranes assessed as inhibition of NECA-induced increase of cAMP accumulation preincubated for 10 mins followed by NECA addition measured after 10 mins by GloSensor cAMP assay; type: functional, cell-based
T4 sequence (P29275 whole entry): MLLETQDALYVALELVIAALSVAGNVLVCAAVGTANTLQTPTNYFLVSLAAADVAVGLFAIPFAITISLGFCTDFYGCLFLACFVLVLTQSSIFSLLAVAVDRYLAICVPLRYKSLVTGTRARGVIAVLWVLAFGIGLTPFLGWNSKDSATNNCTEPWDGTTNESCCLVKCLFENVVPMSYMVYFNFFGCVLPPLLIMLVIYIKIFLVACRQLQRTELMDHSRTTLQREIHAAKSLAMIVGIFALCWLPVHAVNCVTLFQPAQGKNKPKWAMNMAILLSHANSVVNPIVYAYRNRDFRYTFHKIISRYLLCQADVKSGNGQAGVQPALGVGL
Method in brief: (§1)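 Receptors stably transfected in CHO cells. Antagonism read as inhibition of the NECA-stimulated rise in cAMP levels. IC50 values were derived from dose-response curves.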

Adenosine receptor A2a [2] = target: T2, Adenosine receptor A2a; experiment: Antagonist activity at human adenosine receptor A2A expressed in CHO cell membranes assessed as inhibition of NECA-induced increase of cAMP accumulation preincubated for 10 mins followed by NECA addition measured after 10 mins by GloSensor cAMP assay; type: functional, cell-based; method in brief: as §1
SH-SY5Y [3] = experiment: Neuroprotective activity against MPP+-induced toxicity in human SH-SY5Y cells assessed as increase in cell viability at 15 nM pretreated for 1 hr followed by MPP+ addition measured after 24 hrs by Celltiter-Glo luminescent assay; type: functional, cell-based
Method in brief: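 SH-SY5Y human neuroblastoma cells were exposed to MPP+ at 1.5 mM for 24 h, with test agent present, and cell viability was then measured. The MPP+ level was chosen from a pilot range of 50 μM to 3 mM over 24 h.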

SH-SY5Y [4] = experiment: Cytotoxicity against human SH-SY5Y cells assessed as increase in cell viability at 0.5 to 30 nM after 24 hrs by Celltiter-Glo luminescent assay; type: cell-based; conditions: 0.03 µM
SH-SY5Y [5] = experiment: Neuroprotective activity against MPP+-induced toxicity in human SH-SY5Y cells assessed as increase in cell viability at 15 nM pretreated for 1 hr followed by MPP+ addition measured after 24 hrs in the presence of human adenosine receptor A2A agonist CGS21680 by Celltiter-Glo luminescent assay; type: functional, cell-based
Method in brief: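 SH-SY5Y cells were given MPP+ (1.5 mM, 24 h) plus test agent at 15 nM, together with the A2A agonist CGS21680 at 10 to 100 nM, and cell viability was then measured.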

Row | Ki (Adenosine receptor A1) | Ki (Adenosine receptor A2a [1]) | Ki (Adenosine receptor A3) | IC50 (Adenosine receptor A2b) | IC50 (Adenosine receptor A2a [2]) | Structure (SMILES) | Activity (SH-SY5Y [3]) | Activity (SH-SY5Y [4]) | Activity (SH-SY5Y [5])
1 | > 30000 nM | 7.4 nM | > 30000 nM | > 30000 nM |  | CC(C)Oc1ccc(-c2cn3c(=O)n(-c4ccccc4)nc3c(N)n2)cc1 |  |  | 
2 | 698 nM | 4070 nM | 1050 nM | > 30000 nM |  | O=c1[nH]c(-c2cccc(O)c2)cn2c(=O)n(-c3ccccc3)nc12 |  |  | 
3 | > 30000 nM | > 30000 nM | 60 nM | > 30000 nM |  | Cc1cn2c(=O)n(-c3ccccc3)nc2c(=O)[nH]1 |  |  | 
4 | 247 nM | 415 nM | 63 nM | > 30000 nM |  | Nc1ccc(-n2nc3c(=O)[nH]c(-c4ccccc4)cn3c2=O)cc1 |  |  | 
5 | 45 nM | 45 nM | 53 nM | > 30000 nM |  | Nc1nc(-c2ccc(O)cc2)cn2c(=O)n(-c3ccccc3)nc12 |  |  | 
6 | > 30000 nM | > 30000 nM | > 30000 nM | > 30000 nM |  | Cc1ccc(-c2cn3c(=O)n(-c4ccccc4)nc3c(N)n2)cc1 |  |  | 
7 | 129 nM | 387 nM | 0.37 nM | > 30000 nM |  | O=c1[nH]c(-c2ccccc2)cn2c(=O)n(-c3ccc(O)cc3)nc12 |  |  | 
8 | > 30000 nM | > 30000 nM | > 30000 nM | > 30000 nM |  | COc1ccc(-c2cn3c(=O)n(-c4ccccc4)nc3c(=O)[nH]2)cc1 |  |  | 
9 | > 30000 nM | > 30000 nM | > 30000 nM | > 30000 nM |  | Nc1nc(-c2ccc(OCC3CC3)cc2)cn2c(=O)n(-c3ccccc3)nc12 |  |  | 
10 | > 30000 nM | 10.6 nM | > 30000 nM | > 30000 nM |  | C#CCOc1ccc(-c2cn3c(=O)n(-c4ccccc4)nc3c(N)n2)cc1 |  |  | 
11 | 616 nM | > 30000 nM | 207 nM | > 30000 nM |  | O=c1[nH]c(-c2ccc(O)cc2)cn2c(=O)n(-c3ccccc3)nc12 |  |  | 
12 | 45 nM | 5.1 nM | 67 nM | > 30000 nM |  | C#CCOc1cccc(-c2cn3c(=O)n(-c4ccccc4)nc3c(N)n2)c1 |  |  | 
13 | > 30000 nM | 2.9 nM | > 30000 nM | > 30000 nM | 98 nM | CCOc1ccc(-c2cn3c(=O)n(-c4ccccc4)nc3c(N)n2)cc1 |  |  | 
14 | 44 nM | 6.8 nM | 42 nM | > 30000 nM |  | COc1cccc(-c2cn3c(=O)n(-c4ccccc4)nc3c(N)n2)c1 |  |  | 
15 |  | 47 nM | 1560 nM | > 30000 nM |  | Nc1nc(-c2ccccc2)cn2c(=O)n(-c3ccccc3O)nc12 |  |  | 
16 | 13 nM | 10 nM | 11 nM | > 30000 nM |  | Nc1nc(-c2ccccc2)cn2c(=O)n(-c3ccccc3)nc12 |  |  | 
17 | > 30000 nM | > 30000 nM | > 30000 nM | > 30000 nM |  | Nc1nc(-c2ccc(OCC3CCC3)cc2)cn2c(=O)n(-c3ccccc3)nc12 |  |  | 
18 | 1480 nM | > 30000 nM | 21600 nM | > 30000 nM |  | O=c1[nH]c(-c2ccccc2)cn2c(=O)n(-c3ccccc3O)nc12 |  |  | 
19 | 20 nM | 78 nM | 117 nM | > 30000 nM |  | COc1ccc(-n2nc3c(N)nc(-c4ccccc4)cn3c2=O)cc1 |  |  | 

Row | Ki (Adenosine receptor A1) | Ki (Adenosine receptor A2a [1]) | Ki (Adenosine receptor A3) | IC50 (Adenosine receptor A2b) | IC50 (Adenosine receptor A2a [2]) | Structure (SMILES) | Activity (SH-SY5Y [3]) | Activity (SH-SY5Y [4]) | Activity (SH-SY5Y [5])
20 | 14 nM | 3.5 nM | 134 nM | > 30000 nM |  | Nc1nc(-c2cccc(O)c2)cn2c(=O)n(-c3ccccc3)nc12 |  |  | 
21 | > 30000 nM | > 30000 nM | > 30000 nM | > 30000 nM |  | Cc1ccc(-c2cn3c(=O)n(-c4ccccc4)nc3c(=O)[nH]2)cc1 |  |  | 
22 | > 30000 nM | > 30000 nM | 214 nM | > 30000 nM |  | COc1ccc(-n2nc3c(=O)[nH]c(-c4ccccc4)cn3c2=O)cc1 |  |  | 
23 | 1000 nM | 1320 nM | 5160 nM | > 30000 nM |  | Cc1cn2c(=O)n(-c3ccc(O)cc3)nc2c(N)n1 |  |  | 
24 | 1740 nM | 1040 nM | 255 nM | > 30000 nM |  | COc1ccc(-n2nc3c(N)nc(C)cn3c2=O)cc1 |  |  | 
25 | 8.1 nM | 402 nM | > 30000 nM | > 30000 nM |  | Nc1nc(-c2ccccc2)cn2c(=O)n(-c3ccc([N+](=O)[O-])cc3)nc12 |  |  | 
26 | 67 nM | 485 nM | 4370 nM | > 30000 nM |  | Cc1cn2c(=O)n(-c3ccccc3)nc2c(N)n1 |  |  | 
27 | > 30000 nM | > 30000 nM | > 30000 nM | > 30000 nM |  | Nc1nc(-c2cccc(OCc3ccccc3)c2)cn2c(=O)n(-c3ccccc3)nc12 |  |  | 
28 | 3700 nM | 708 nM | > 30000 nM | > 30000 nM |  | Nc1nc(-c2ccc(OCc3ccccc3)cc2)cn2c(=O)n(-c3ccccc3)nc12 |  |  | 
29 | > 30000 nM | 7.2 nM | > 30000 nM | > 30000 nM | 180 nM | COc1ccc(-c2cn3c(=O)n(-c4ccccc4)nc3c(N)n2)cc1 | Active | Non-Toxic | inactive
30 | 5740 nM |  | 229 nM | > 30000 nM |  | Cc1cn2c(=O)n(-c3ccc(O)cc3)nc2c(=O)[nH]1 |  |  | 
31 | > 30000 nM | > 30000 nM | 50 nM | > 30000 nM |  | COc1ccc(-n2nc3c(=O)[nH]c(C)cn3c2=O)cc1 |  |  | 
32 | > 30000 nM | > 30000 nM | > 30000 nM | > 30000 nM |  | COc1cccc(-c2cn3c(=O)n(-c4ccccc4)nc3c(=O)[nH]2)c1 |  |  | 
33 | 18 nM | 138 nM | 429 nM | > 30000 nM |  | Nc1nc(-c2ccccc2)cn2c(=O)n(-c3ccc(O)cc3)nc12 |  |  | 
34 | 8.9 nM | 3480 nM | 650 nM | > 30000 nM |  | Nc1ccc(-n2nc3c(N)nc(-c4ccccc4)cn3c2=O)cc1 |  |  | 
35 | > 30000 nM |  | > 30000 nM | > 30000 nM |  | CCCOc1ccc(-c2cn3c(=O)n(-c4ccccc4)nc3c(N)n2)cc1 |  |  | 
36 | 247 nM | 309 nM | 392 nM | > 30000 nM |  | COc1ccccc1-n1nc2c(N)nc(-c3ccccc3)cn2c1=O |  |  | 
37 | > 30000 nM | > 30000 nM | 96 nM | > 30000 nM |  | O=c1[nH]c(-c2ccccc2)cn2c(=O)n(-c3ccccc3)nc12 |  |  | 
38 | 2140 nM | > 30000 nM | 5200 nM | > 30000 nM |  | COc1ccccc1-n1nc2c(=O)[nH]c(-c3ccccc3)cn2c1=O |  |  | 

— ChEMBL document CHEMBL4011624, “The 1,2,4-Triazolo[4,3-a]pyrazin-3-one as a Versatile Scaffold for the Design of Potent Adenosine Human Receptor Antagonists. Structural Investigations to Target the A2A Receptor Subtype” (J Med Chem, 2017)
